Here are results for nine compounds from ChEMBL document CHEMBL3817818, “Synthesis and evaluation of fluorescent Pam3Cys peptide conjugates” (Bioorg Med Chem Lett, 2016).

The source made the active and inactive calls. No cut-off for these calls is given here. Where a SMILES comes first, the peptide text is derived from it. The star is where a group is joined. Propyl(2R-PamO,3-PamO) = CCCCCCCCCCCCCCCC(=O)OC[C@H](C*)OC(=O)CCCCCCCCCCCCCCC; X1 = CCCCCCCCCCCCCCCC(=O)OC[C@@H](C*)OC(=O)CCCCCCCCCCCCCCC; Palmitoyl = CCCCCCCCCCCCCCCC(=O)*

In data set [1] the target is Toll-like receptor 2 (Mus musculus) (UniProt Q9QUN7). The data set can be described thus: Agonist activity at TLR2 in H-2b harboring B6 mouse DC assessed as cell maturation by measuring increase in IL-12 p40 production at 0.0625 to 1 uM incubated for 48 hrs by sandwich ELISA. The essentials:
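Supernatants were harvested and IL-12 secretion measured by ELISA. Data shown are one representative of three independent experiments.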

Data set [2] addresses Toll-like receptor 2 (Homo sapiens) (UniProt O60603). The data set can be described thus: Agonist activity at human TLR2 expressed in HEK cells assessed as increase in IL-8 production at 25 to 100 nM incubated for 24 hrs by ELISA. The class given is cell-based. As to conditions: HEK293. The essentials: (§1)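 HEK cells transfected with human TLR2 were incubated 24 h with conjugates at 100–25 nM, or with Pam₃CysSK₄ at 100 ng/mL. Receptor activation was read as IL-8 produced in the assay. Error bars are SD.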
For orientation: In an ELISA, binding on a coated surface is turned into a signal by an enzyme label.

Data set [3] addresses Toll-like receptor 4 (Homo sapiens) (UniProt O00206). Description: Agonist activity at human TLR4 expressed in HEK cells assessed as increase in IL-8 production at 25 to 100 nM incubated for 24 hrs by ELISA. It is filed as cell-based. Particulars: HEK293.
Data set [4] is described as follows: Aqueous solubility of compound. The class given is physicochemical. As to conditions: buffer.
Data set [5] concerns the target Toll-like receptor 2 (Homo sapiens) (UniProt O60603). Description: Agonist activity at human TLR2 expressed in HEK cells assessed as increase in IL-8 production at 100 ng/ml incubated for 24 hrs by ELISA. It is filed as cell-based. As to conditions: HEK293. The essentials:
as §1

Data set [6] can be described thus: Drug uptake in H-2b harboring B6 mouse DC at 1 uM after 15 mins by confocal microscopic analysis. The class given is ADME. Particulars: in vitro, 0.25 h. The essentials:
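Dendritic cells were exposed to conjugate for 15 min. Uptake and intracellular localisation were imaged by confocal laser scanning microscopy. Images are representative of multiple cells in at least 3 experiments.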

Sequence of Toll-like receptor 4 (Homo sapiens) (O00206 whole entry): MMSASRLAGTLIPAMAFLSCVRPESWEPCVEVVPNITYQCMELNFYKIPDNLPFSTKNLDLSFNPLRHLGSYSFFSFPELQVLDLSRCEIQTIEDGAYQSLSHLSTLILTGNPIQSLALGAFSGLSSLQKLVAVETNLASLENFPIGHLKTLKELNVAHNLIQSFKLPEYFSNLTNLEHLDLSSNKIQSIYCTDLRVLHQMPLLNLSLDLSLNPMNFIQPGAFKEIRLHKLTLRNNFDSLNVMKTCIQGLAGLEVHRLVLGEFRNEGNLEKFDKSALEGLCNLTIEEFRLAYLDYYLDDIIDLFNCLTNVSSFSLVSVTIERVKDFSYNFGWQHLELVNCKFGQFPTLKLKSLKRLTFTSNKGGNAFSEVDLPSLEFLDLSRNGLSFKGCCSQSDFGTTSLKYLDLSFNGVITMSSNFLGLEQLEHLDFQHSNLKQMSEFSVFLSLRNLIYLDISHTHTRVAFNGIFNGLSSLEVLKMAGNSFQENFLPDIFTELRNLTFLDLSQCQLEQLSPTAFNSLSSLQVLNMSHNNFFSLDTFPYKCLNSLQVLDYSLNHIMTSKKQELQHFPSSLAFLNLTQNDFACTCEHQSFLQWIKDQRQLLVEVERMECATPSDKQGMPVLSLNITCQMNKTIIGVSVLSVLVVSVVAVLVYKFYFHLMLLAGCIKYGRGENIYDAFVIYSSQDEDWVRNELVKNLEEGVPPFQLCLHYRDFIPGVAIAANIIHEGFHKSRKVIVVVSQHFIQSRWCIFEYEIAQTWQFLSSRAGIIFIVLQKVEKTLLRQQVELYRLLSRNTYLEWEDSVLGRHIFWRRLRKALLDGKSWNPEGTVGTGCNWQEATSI
Sequence of Toll-like receptor 2 (Mus musculus) (Q9QUN7 whole entry): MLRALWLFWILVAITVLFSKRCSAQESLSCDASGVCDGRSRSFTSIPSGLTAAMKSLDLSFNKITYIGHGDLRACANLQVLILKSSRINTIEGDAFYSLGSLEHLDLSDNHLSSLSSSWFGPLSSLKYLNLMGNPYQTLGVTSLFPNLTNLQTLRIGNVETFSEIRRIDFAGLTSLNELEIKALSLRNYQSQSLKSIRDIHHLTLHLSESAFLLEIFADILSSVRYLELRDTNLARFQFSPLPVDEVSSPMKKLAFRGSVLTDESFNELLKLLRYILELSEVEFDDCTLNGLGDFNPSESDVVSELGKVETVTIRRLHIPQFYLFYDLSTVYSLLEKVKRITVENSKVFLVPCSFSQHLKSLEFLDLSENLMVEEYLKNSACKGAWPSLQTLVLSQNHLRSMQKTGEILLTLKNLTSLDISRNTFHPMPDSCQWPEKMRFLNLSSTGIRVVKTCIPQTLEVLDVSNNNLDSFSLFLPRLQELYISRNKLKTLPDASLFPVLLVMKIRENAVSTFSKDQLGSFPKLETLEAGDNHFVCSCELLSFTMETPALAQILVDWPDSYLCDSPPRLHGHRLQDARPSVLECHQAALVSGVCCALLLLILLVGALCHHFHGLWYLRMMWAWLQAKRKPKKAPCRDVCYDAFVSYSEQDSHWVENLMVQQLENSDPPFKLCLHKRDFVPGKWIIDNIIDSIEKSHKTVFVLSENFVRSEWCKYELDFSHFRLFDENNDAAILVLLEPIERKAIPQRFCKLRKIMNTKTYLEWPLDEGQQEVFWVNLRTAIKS
Sequence of Toll-like receptor 2 (Homo sapiens) (O60603 whole entry): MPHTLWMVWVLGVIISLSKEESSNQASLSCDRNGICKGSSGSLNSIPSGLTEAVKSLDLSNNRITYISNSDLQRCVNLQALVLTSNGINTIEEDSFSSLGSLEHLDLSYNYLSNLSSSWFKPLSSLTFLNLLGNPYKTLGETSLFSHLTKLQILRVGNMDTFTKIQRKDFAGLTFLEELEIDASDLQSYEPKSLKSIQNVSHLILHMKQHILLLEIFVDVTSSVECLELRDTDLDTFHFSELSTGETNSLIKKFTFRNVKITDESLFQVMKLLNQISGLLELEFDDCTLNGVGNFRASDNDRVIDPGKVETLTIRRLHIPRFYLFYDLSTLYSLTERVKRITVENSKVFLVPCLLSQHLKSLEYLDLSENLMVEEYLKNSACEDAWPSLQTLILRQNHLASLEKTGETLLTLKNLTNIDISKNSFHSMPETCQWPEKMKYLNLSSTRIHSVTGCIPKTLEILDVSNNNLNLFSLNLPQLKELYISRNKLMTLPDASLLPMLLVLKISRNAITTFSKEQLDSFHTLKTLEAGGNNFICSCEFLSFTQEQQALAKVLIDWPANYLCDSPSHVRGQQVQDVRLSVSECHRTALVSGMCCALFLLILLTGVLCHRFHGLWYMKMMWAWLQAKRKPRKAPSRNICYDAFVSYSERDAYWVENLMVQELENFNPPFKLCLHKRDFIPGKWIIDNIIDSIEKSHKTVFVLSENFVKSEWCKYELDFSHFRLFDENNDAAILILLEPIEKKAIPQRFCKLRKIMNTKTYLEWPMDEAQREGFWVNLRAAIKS

Regarding `CCCCCCCCCCCCCCCC(=O)N[C@@H](CSC[C@H](COC(=O)CCCCCCCCCCCCCCC)OC(=O)CCCCCCCCCCCCCCC)C(=O)N[C@@H](CO)C(=O)N[C@@H](CCCCN)C(=O)N[C@@H](CCCCN)C(=O)N[C@@H](CCCCN)C(=O)N[C@@H](CCCCN)C(=O)N[C@@H](CC(=O)O)C(=O)N[C@@H](CCC(=O)O)C(=O)N[C@H](C(=O)N[C@@H](CO)C(=O)NCC(=O)N[C@@H](CC(C)C)C(=O)N[C@@H](CCC(=O)O)C(=O)N[C@@H](CCC(N)=O)C(=O)N[C@@H](CC(C)C)C(=O)N[C@@H](CCC(=O)O)C(=O)N[C@@H](CO)C(=O)N[C@H](C(=O)N[C@H](C(=O)N[C@@H](CC(N)=O)C(=O)N[C@@H](Cc1ccccc1)C(=O)N[C@@H](CCC(=O)O)C(=O)N[C@@H](CCCCN)C(=O)N[C@@H](CC(C)C)C(=O)O)[C@@H](C)CC)[C@@H](C)CC)C(C)C` (Palmitoyl-C(X1)SKKKKDEVSGLEQLESIINFEKL-OH), the result in data set [1], in data set [2] and in data set [3] was inactive.

As for `CCCCCCCCCCCCCCCC(=O)N[C@@H](CSC[C@H](COC(=O)CCCCCCCCCCCCCCC)OC(=O)CCCCCCCCCCCCCCC)C(=O)N[C@@H](CO)C(=O)N[C@@H](CCCCN)C(=O)N[C@@H](CCCCN)C(=O)N[C@@H](CCCCN)C(=O)N[C@@H](CCCCN)C(=O)N[C@@H](CC(=O)O)C(=O)N[C@@H](CCC(=O)O)C(=O)N[C@H](C(=O)N[C@@H](CO)C(=O)NCC(=O)N[C@@H](CC(C)C)C(=O)N[C@@H](CCC(=O)O)C(=O)N[C@@H](CCC(N)=O)C(=O)N[C@@H](CC(C)C)C(=O)N[C@@H](CCC(=O)O)C(=O)N[C@@H](CO)C(=O)N[C@H](C(=O)N[C@H](C(=O)N[C@@H](CC(N)=O)C(=O)N[C@@H](Cc1ccccc1)C(=O)N[C@H](CCC(=O)O)C(=O)N[C@@H](CCCCn1nnc2c1CC[C@H]1[C@@H](CC2)[C@H]1COC(=O)NCCOCCOCCNC(=O)CCCC[N+]1=C(/C=C/C=C/C=C2\N(C)c3ccccc3C2(C)C)C(C)(C)c2ccccc21)C(=O)N[C@H](CC(C)C)C(=O)O)[C@H](C)CC)[C@H](C)CC)C(C)C`, the result in data set [1], in data set [2] and in data set [3] was inactive.

Turning to `CCCCCCCCCCCCCCCC(=O)N[C@H](CSC[C@H](COC(=O)CCCCCCCCCCCCCCC)OC(=O)CCCCCCCCCCCCCCC)C(=O)N[C@H](CO)C(=O)N[C@H](CCCCN)C(=O)N[C@H](CCCCN)C(=O)N[C@H](CCCCN)C(=O)N[C@H](CCCCN)C(=O)N[C@H](CC(=O)O)C(=O)N[C@H](CCC(=O)O)C(=O)N[C@@H](C(=O)N[C@H](CO)C(=O)NCC(=O)N[C@H](CC(C)C)C(=O)N[C@H](CCC(=O)O)C(=O)N[C@H](CCC(N)=O)C(=O)N[C@H](CC(C)C)C(=O)N[C@H](CCC(=O)O)C(=O)N[C@H](CO)C(=O)N[C@@H](C(=O)N[C@@H](C(=O)N[C@H](CC(N)=O)C(=O)N[C@H](Cc1ccccc1)C(=O)N[C@@H](CCC(=O)O)C(=O)N[C@H](CCCCn1nnc2c1CC[C@@H]1[C@H](CC2)[C@@H]1COC(=O)NCCOCCOCCNC(=O)c1ccc(-c2c3ccc(=[N+](C)C)cc-3oc3cc(N(C)C)ccc23)c(C(=O)[O-])c1)C(=O)N[C@@H](CC(C)C)C(=O)O)[C@@H](C)CC)[C@@H](C)CC)C(C)C`, the outcome in data set [1] was Active. Also, in data set [4], the solubility entry is “Insoluble”.

Regarding `CCCCCCCCCCCCCCCC(=O)N[C@@H](CSC[C@@H](COC(=O)CCCCCCCCCCCCCCC)OC(=O)CCCCCCCCCCCCCCC)C(=O)N[C@@H](CO)C(=O)N[C@@H](CCCCN)C(=O)N[C@@H](CCCCN)C(=O)N[C@@H](CCCCN)C(=O)N[C@@H](CCCCN)C(=O)N[C@@H](CC(=O)O)C(=O)N[C@@H](CCC(=O)O)C(=O)N[C@H](C(=O)N[C@@H](CO)C(=O)NCC(=O)N[C@@H](CC(C)C)C(=O)N[C@@H](CCC(=O)O)C(=O)N[C@@H](CCC(N)=O)C(=O)N[C@@H](CC(C)C)C(=O)N[C@@H](CCC(=O)O)C(=O)N[C@@H](CO)C(=O)N[C@H](C(=O)N[C@H](C(=O)N[C@@H](CC(N)=O)C(=O)N[C@@H](Cc1ccccc1)C(=O)N[C@@H](CCC(=O)O)C(=O)N[C@@H](CCCCN)C(=O)N[C@@H](CC(C)C)C(=O)O)[C@@H](C)CC)[C@@H](C)CC)C(C)C` (Palmitoyl-C(Propyl(2R-PamO,3-PamO))SKKKKDEVSGLEQLESIINFEKL-OH), the outcome in data set [1] and in data set [2] was Active. Further, in data set [3], the outcome was inactive.

As to `CCCCCCCCCCCCCCCC(=O)N[C@@H](CSC[C@@H](COC(=O)CCCCCCCCCCCCCCC)OC(=O)CCCCCCCCCCCCCCC)C(=O)N[C@@H](CO)C(=O)N[C@@H](CCCCN)C(=O)N[C@@H](CCCCN)C(=O)N[C@@H](CCCCN)C(=O)N[C@@H](CCCCN)C(=O)O` (Palmitoyl-C(Propyl(2R-PamO,3-PamO))SKKKK-OH), the result in data set [5] was Active.

In the case of `CCCCCCCCCCCCCCCC(=O)N[C@@H](CSC[C@@H](COC(=O)CCCCCCCCCCCCCCC)OC(=O)CCCCCCCCCCCCCCC)C(=O)N[C@@H](CO)C(=O)N[C@@H](CCCCN)C(=O)N[C@@H](CCCCN)C(=O)N[C@@H](CCCCN)C(=O)N[C@@H](CCCCN)C(=O)N[C@@H](CC(=O)O)C(=O)N[C@@H](CCC(=O)O)C(=O)N[C@H](C(=O)N[C@@H](CO)C(=O)NCC(=O)N[C@@H](CC(C)C)C(=O)N[C@@H](CCC(=O)O)C(=O)N[C@@H](CCC(N)=O)C(=O)N[C@@H](CC(C)C)C(=O)N[C@@H](CCC(=O)O)C(=O)N[C@@H](CO)C(=O)N[C@H](C(=O)N[C@H](C(=O)N[C@@H](CC(N)=O)C(=O)N[C@@H](Cc1ccccc1)C(=O)N[C@H](CCC(=O)O)C(=O)N[C@@H](CCCCn1nnc2c1CC[C@H]1[C@@H](CC2)[C@H]1COC(=O)NCCOCCOCCNC(=O)CCCC[N+]1=C(/C=C/C=C/C=C2\N(C)c3ccccc3C2(C)C)C(C)(C)c2ccccc21)C(=O)N[C@H](CC(C)C)C(=O)O)[C@H](C)CC)[C@H](C)CC)C(C)C`, the outcome in data set [1] and in data set [2] was Active. In addition, the result in data set [3] was inactive.

On to `CCCCCCCCCCCCCCCC(=O)N[C@@H](CSC[C@@H](COC(=O)CCCCCCCCCCCCCCC)OC(=O)CCCCCCCCCCCCCCC)C(=O)N[C@@H](CO)C(=O)N[C@@H](CCCCN)C(=O)N[C@@H](CCCCN)C(=O)N[C@@H](CCCCN)C(=O)N[C@@H](CCCCN)C(=O)N[C@@H](CC(=O)O)C(=O)N[C@@H](CCC(=O)O)C(=O)N[C@H](C(=O)N[C@@H](CO)C(=O)NCC(=O)N[C@@H](CC(C)C)C(=O)N[C@@H](CCC(=O)O)C(=O)N[C@@H](CCC(N)=O)C(=O)N[C@@H](CC(C)C)C(=O)N[C@@H](CCC(=O)O)C(=O)N[C@@H](CO)C(=O)N[C@H](C(=O)N[C@H](C(=O)N[C@@H](CC(N)=O)C(=O)N[C@@H](Cc1ccccc1)C(=O)N[C@@H](CCC(=O)O)C(=O)N[C@@H](CCCCn1nnc2c1CC[C@H]1[C@@H](CC2)[C@H]1COC(=O)NCCOCCOCCNC(=O)CCCC[N+]1=C(/C=C/C=C/C=C2\N(C)c3ccccc3C2(C)C)C(C)(C)c2ccccc21)C(=O)N[C@@H](CC(C)C)C(=O)O)[C@@H](C)CC)[C@@H](C)CC)C(C)C`, for which the Drug uptake result in data set [6] is “Active”.

As for `CCCCCCCCCCCCCCCC(=O)N[C@H](CSC[C@@H](COC(=O)CCCCCCCCCCCCCCC)OC(=O)CCCCCCCCCCCCCCC)C(=O)N[C@H](CO)C(=O)N[C@H](CCCCN)C(=O)N[C@H](CCCCN)C(=O)N[C@H](CCCCN)C(=O)N[C@H](CCCCN)C(=O)N[C@H](CC(=O)O)C(=O)N[C@H](CCC(=O)O)C(=O)N[C@@H](C(=O)N[C@H](CO)C(=O)NCC(=O)N[C@H](CC(C)C)C(=O)N[C@H](CCC(=O)O)C(=O)N[C@H](CCC(N)=O)C(=O)N[C@H](CC(C)C)C(=O)N[C@H](CCC(=O)O)C(=O)N[C@H](CO)C(=O)N[C@@H](C(=O)N[C@@H](C(=O)N[C@H](CC(N)=O)C(=O)N[C@H](Cc1ccccc1)C(=O)N[C@@H](CCC(=O)O)C(=O)N[C@H](CCCCn1nnc2c1CC[C@@H]1[C@H](CC2)[C@@H]1COC(=O)NCCOCCOCCNC(=O)c1ccc(-c2c3ccc(=[N+](C)C)cc-3oc3cc(N(C)C)ccc23)c(C(=O)[O-])c1)C(=O)N[C@@H](CC(C)C)C(=O)O)[C@@H](C)CC)[C@@H](C)CC)C(C)C`, in data set [1], the result was inactive. Also, the solubility result in data set [4] is “Insoluble”.

Consider `CCCCCCCCCCCCCCCC(=O)N[C@@H](CSC[C@H](COC(=O)CCCCCCCCCCCCCCC)OC(=O)CCCCCCCCCCCCCCC)C(=O)N[C@@H](CO)C(=O)N[C@@H](CCCCN)C(=O)N[C@@H](CCCCN)C(=O)N[C@@H](CCCCN)C(=O)N[C@@H](CCCCN)C(=O)N[C@@H](CC(=O)O)C(=O)N[C@@H](CCC(=O)O)C(=O)N[C@H](C(=O)N[C@@H](CO)C(=O)NCC(=O)N[C@@H](CC(C)C)C(=O)N[C@@H](CCC(=O)O)C(=O)N[C@@H](CCC(N)=O)C(=O)N[C@@H](CC(C)C)C(=O)N[C@@H](CCC(=O)O)C(=O)N[C@@H](CO)C(=O)N[C@H](C(=O)N[C@H](C(=O)N[C@@H](CC(N)=O)C(=O)N[C@@H](Cc1ccccc1)C(=O)N[C@@H](CCC(=O)O)C(=O)N[C@@H](CCCCn1nnc2c1CC[C@H]1[C@@H](CC2)[C@H]1COC(=O)NCCOCCOCCNC(=O)CCCC[N+]1=C(/C=C/C=C/C=C2\N(C)c3ccccc3C2(C)C)C(C)(C)c2ccccc21)C(=O)N[C@@H](CC(C)C)C(=O)O)[C@@H](C)CC)[C@@H](C)CC)C(C)C`, for which, in data set [6], the Drug uptake result is “Active”.
